This is an account of results in ChEMBL document CHEMBL1144412, “High affinity central benzodiazepine receptor ligands: synthesis and biological evaluation of a series of phenyltriazolobenzotriazindione derivatives” (J Med Chem, 2005).

The target of test [1] is GABA-A receptor; anion channel. Description: Displacement of [3H]flumazenil from bovine benzodiazepine receptor GABA-A channel of brain membranes. Also on record: species or system Bos taurus. A general note: Loss of bound radioactivity is the signal in a displacement assay; it reports binding, not function.
The target of test [2] is GABA-A receptor; alpha-1/beta-2/gamma-2 (Rattus norvegicus, UniProt P18508+P62813+P63138). The experiment in a line: Displacement of [3H]flumazenil from rat GABA-A Gamma-aminobutyric acid A receptor alpha-1-beta-2-gamma-2 expressed in HEK293 cells. The class given is cell-based. In outline: (§1)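 HEK293 cells stably expressing each rat subtype, grown in DMEM/F-12 with 10% FBS at 37 °C, 5% CO2. Harvested cells were homogenized in 10 mM potassium phosphate pH 7.4 and spun at 48 000g for 30 min at 4 °C. Pellets were washed and resuspended with 100 mM KCl. Ki from three determinations.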
GABA-A receptor; alpha-1/beta-2/gamma-2, sequence (P18508 whole entry): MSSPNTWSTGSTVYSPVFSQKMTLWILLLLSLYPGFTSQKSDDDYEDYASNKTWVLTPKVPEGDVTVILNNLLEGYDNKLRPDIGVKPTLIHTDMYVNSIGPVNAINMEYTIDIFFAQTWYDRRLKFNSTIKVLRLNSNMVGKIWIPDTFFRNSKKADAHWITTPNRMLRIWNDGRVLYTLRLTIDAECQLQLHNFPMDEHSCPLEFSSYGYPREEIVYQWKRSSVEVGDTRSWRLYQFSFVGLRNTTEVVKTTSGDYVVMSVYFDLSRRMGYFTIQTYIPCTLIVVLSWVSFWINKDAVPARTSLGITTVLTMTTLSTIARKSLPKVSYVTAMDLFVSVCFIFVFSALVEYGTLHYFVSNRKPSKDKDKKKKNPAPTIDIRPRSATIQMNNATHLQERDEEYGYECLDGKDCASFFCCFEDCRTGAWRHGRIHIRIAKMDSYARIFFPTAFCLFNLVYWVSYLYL
GABA-A receptor; alpha-1/beta-2/gamma-2, sequence (P62813 whole entry): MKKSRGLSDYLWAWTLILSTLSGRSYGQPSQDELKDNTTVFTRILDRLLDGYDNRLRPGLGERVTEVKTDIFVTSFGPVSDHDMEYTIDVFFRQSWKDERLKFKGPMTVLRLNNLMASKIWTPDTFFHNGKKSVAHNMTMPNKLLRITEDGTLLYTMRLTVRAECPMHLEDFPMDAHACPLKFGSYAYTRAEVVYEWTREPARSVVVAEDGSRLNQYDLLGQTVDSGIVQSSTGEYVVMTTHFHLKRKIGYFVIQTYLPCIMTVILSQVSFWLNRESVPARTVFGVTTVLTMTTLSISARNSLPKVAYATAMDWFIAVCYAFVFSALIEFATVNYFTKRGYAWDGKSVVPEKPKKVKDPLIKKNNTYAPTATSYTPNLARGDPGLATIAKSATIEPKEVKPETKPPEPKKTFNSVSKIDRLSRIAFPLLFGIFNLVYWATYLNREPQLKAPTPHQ
GABA-A receptor; alpha-1/beta-2/gamma-2, sequence (P63138 whole entry): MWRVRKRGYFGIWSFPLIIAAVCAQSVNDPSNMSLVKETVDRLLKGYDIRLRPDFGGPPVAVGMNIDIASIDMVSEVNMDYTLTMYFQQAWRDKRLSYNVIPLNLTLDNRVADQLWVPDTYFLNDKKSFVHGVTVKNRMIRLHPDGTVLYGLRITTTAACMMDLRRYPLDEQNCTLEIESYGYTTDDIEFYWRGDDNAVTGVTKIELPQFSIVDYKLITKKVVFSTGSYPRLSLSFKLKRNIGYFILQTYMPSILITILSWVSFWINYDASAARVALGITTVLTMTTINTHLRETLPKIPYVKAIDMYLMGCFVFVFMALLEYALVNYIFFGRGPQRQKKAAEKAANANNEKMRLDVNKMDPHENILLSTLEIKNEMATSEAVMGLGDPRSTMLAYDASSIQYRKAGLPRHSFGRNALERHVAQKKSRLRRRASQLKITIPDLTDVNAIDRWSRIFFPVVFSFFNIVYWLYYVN

Test [3] addresses GABA A receptor alpha-2/beta-2/gamma-2 (Rattus norvegicus, UniProt P18508+P23576+P63138). Description: Displacement of [3H]flumazenil from rat GABA-A Gamma-aminobutyric acid A receptor alpha-2-beta-2-gamma-2 expressed in HEK293 cells. The class given is cell-based. In outline:
as §1

Test [4] has as its target GABA A receptor alpha-5/beta-3/gamma-2 (Rattus norvegicus, UniProt P18508+P19969+P63079). Description: Displacement of [3H]flumazenil from rat GABA-A Gamma-aminobutyric acid A receptor alpha-5-beta-3-gamma-2 expressed in HEK293 cells. The test is classed as cell-based. The gist of the method:
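HEK293 cells stably expressing each rat subtype, grown in DMEM/F-12 with 10% FBS at 37 °C, 5% CO2. Harvested cells were homogenized in 10 mM potassium phosphate pH 7.4 and spun at 48 000g for 30 min at 4 °C. Pellets were washed and resuspended with 100 mM KCl. Incubated with [3H]flumazenil 1-2 nM and compound 10-9-10-5 M for 1 h at 4 °C. […] Ki from three determinations.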

GABA A receptor alpha-5/beta-3/gamma-2, sequence (P18508 whole entry): as the sequence (P18508 whole entry) above
GABA A receptor alpha-5/beta-3/gamma-2, sequence (P19969 whole entry): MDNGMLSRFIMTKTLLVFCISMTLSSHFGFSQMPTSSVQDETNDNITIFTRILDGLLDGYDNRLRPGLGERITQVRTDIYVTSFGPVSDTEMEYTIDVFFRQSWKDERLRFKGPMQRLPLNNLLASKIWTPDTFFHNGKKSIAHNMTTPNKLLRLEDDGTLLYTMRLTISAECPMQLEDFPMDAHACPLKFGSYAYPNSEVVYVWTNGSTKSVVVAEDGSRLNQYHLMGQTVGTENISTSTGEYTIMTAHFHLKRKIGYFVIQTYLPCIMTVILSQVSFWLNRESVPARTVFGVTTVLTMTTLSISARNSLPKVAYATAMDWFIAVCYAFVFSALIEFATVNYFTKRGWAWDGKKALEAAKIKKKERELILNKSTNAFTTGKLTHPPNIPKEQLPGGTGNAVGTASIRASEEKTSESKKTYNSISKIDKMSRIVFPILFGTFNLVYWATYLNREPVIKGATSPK
GABA A receptor alpha-5/beta-3/gamma-2, sequence (P63079 whole entry): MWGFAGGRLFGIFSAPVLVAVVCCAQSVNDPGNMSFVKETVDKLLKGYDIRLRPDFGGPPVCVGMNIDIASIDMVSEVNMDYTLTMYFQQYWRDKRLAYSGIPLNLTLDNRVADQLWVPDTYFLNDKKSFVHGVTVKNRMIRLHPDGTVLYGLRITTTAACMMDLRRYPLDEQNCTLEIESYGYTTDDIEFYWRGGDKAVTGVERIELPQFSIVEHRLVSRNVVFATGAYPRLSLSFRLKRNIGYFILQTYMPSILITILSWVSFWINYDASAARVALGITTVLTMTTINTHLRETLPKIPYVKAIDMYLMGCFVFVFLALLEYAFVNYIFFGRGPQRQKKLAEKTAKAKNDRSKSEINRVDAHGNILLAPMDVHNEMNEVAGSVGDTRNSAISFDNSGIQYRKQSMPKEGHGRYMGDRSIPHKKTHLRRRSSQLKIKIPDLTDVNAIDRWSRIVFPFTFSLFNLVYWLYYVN
GABA A receptor alpha-2/beta-2/gamma-2, sequence (P18508 whole entry): as the sequence (P18508 whole entry) above
GABA A receptor alpha-2/beta-2/gamma-2, sequence (P23576 whole entry): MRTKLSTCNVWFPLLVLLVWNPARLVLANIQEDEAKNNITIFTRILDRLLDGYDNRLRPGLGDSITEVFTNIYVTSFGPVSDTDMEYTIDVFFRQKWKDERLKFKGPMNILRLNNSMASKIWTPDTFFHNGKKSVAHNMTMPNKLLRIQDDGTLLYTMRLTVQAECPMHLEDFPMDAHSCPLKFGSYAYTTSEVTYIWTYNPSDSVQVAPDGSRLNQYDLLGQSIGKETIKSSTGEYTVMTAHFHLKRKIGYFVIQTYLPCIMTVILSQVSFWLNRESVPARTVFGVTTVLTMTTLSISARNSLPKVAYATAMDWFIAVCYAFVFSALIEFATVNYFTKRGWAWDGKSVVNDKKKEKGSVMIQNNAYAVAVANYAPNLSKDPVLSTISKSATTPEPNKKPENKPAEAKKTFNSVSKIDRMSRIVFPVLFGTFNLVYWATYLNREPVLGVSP
GABA A receptor alpha-2/beta-2/gamma-2, sequence (P63138 whole entry): as the sequence (P63138 whole entry) above

The molecule `Cc1ccc(-c2nn3c(=O)[nH]c4ccccc4n3c2=O)cc1` had a Ki in test [1] of 616 nM. Consider `COc1ccc(-c2nn3c(=O)[nH]c4ccc(Cl)cc4n3c2=O)cc1`, for which the inhibitory constant (Ki) in test [2] came to 1.82 nM; in test [3], 18 nM; in test [4] it was 7.57 nM; in test [1], 6 nM. In turn, `O=c1[nH]c2ccc(Cl)cc2n2c(=O)c(-c3ccc(F)cc3)nn12` showed an inhibition constant (Ki) in test [1] of 56 nM. In test [1], `O=c1[nH]c2ccccc2n2c(=O)c(-c3ccc(F)cc3)nn12` returned a Ki of 54 nM. `COc1ccc(-c2nn3c(=O)[nH]c4ccccc4n3c2=O)cc1`: the inhibitory constant (Ki) in test [2] came out at 3.76 nM; in test [3] it was 14.3 nM; in test [4], 17.2 nM; in test [1] it was 11 nM. On the same counts, the results for `O=c1[nH]c2ccccc2n2c(=O)c(-c3ccccc3)nn12` are 9.14 nM, 27.6 nM, 24.1 nM and 22 nM. Consider `Cc1ccc(-c2nn3c(=O)[nH]c4ccc(Cl)cc4n3c2=O)cc1`, for which the Ki in test [1] is 185 nM. In test [1], `O=c1[nH]c2ccccc2n2c(=O)c(-c3ccc(Cl)cc3)nn12` displayed an inhibitory constant (Ki) of 169 nM.

Consider `O=c1[nH]c2ccccc2n2c(=O)c(-c3ccc(Br)cc3)nn12`, for which the Ki in test [1] came out at 224 nM. As for `O=c1[nH]c2ccccc2n2c(=O)c(-c3ccccc3F)nn12`, the Ki in test [1] was above 10000 nM. `COc1ccc(-c2nn3c(=O)[nH]c4ccccc4n3c2=O)cc1OC` registered an inhibitory constant (Ki) in test [1] above 10000 nM.

In test [1], `O=c1[nH]c2ccc(Cl)cc2n2c(=O)c(-c3ccc(Cl)cc3)nn12` showed a Ki of 38 nM. As to `O=c1[nH]c2ccc(Cl)cc2n2c(=O)c(-c3ccccc3)nn12`, the inhibitory constant (Ki) in test [2] is 1.74 nM; in test [3], 13.9 nM; in test [4], 10.3 nM; in test [1], 2.8 nM. In test [1], `O=C1CN=C(c2ccccc2Cl)c2cc([N+](=O)[O-])ccc2N1` [CLONAZEPAM] gave a Ki of 0.85 nM.

A word on the Ki: it is the dissociation constant of the complex between target and ligand, obtained from inhibition or displacement. A lower Ki goes with higher affinity.
